Laboratory results taken from ChEMBL document CHEMBL2390926, “Identification of novel FLT3 kinase inhibitors” (Eur J Med Chem, 2013).
The source made the active and inactive calls. The calls are words filed in the database; no cut-off is given here.

Key:
Type in all cases: cell-based
Settings in all cases: BaF3
[1] = biological target: Tyrosine-protein kinase receptor UFO (Homo sapiens) (UniProt P30530); test: Inhibition of AXL (unknown origin) transfected in mouse Ba/F3 cells at 1 uM after 24 hrs
Sequence of Tyrosine-protein kinase receptor UFO (Homo sapiens) (P30530 whole entry): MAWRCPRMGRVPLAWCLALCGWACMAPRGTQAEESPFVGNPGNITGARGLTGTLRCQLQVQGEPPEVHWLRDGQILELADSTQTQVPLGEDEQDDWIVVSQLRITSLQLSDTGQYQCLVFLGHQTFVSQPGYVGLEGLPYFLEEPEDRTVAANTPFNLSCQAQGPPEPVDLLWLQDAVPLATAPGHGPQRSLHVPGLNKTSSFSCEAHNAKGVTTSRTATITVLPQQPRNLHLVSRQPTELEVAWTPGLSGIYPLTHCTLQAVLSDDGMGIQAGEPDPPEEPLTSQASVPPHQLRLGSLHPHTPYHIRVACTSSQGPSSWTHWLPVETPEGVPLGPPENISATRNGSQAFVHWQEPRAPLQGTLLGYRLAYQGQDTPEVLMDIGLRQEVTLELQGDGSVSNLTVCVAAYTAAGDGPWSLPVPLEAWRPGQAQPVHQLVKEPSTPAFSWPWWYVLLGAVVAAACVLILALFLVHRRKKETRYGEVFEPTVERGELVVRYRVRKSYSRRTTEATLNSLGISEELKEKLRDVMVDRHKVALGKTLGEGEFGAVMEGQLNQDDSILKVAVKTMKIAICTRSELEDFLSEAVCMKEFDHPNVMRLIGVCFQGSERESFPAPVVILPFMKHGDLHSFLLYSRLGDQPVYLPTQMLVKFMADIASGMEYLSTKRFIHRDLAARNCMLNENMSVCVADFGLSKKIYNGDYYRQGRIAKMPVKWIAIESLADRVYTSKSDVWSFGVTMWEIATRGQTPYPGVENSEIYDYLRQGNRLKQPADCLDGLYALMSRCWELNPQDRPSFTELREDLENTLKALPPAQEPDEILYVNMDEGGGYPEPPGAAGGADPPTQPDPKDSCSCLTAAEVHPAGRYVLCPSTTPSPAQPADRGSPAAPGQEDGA
In short: (§1)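 Kinase specificity panel: each Ba/F3 line transformed with one of 24 tyrosine kinases depends on that kinase to grow. Cells were given compound at 1 or 5 µM for 24 h, with DMSO as comparator. Percentage growth was read by ATP-lite luminescence and reported as mean ± SEM.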

[2] = biological target: Ephrin type-A receptor 2 (Homo sapiens) (UniProt P29317); test: Inhibition of EPHA2 (unknown origin) transfected in mouse Ba/F3 cells at 1 uM after 24 hrs; in short: as §1
Sequence of Ephrin type-A receptor 2 (Homo sapiens) (P29317 whole entry): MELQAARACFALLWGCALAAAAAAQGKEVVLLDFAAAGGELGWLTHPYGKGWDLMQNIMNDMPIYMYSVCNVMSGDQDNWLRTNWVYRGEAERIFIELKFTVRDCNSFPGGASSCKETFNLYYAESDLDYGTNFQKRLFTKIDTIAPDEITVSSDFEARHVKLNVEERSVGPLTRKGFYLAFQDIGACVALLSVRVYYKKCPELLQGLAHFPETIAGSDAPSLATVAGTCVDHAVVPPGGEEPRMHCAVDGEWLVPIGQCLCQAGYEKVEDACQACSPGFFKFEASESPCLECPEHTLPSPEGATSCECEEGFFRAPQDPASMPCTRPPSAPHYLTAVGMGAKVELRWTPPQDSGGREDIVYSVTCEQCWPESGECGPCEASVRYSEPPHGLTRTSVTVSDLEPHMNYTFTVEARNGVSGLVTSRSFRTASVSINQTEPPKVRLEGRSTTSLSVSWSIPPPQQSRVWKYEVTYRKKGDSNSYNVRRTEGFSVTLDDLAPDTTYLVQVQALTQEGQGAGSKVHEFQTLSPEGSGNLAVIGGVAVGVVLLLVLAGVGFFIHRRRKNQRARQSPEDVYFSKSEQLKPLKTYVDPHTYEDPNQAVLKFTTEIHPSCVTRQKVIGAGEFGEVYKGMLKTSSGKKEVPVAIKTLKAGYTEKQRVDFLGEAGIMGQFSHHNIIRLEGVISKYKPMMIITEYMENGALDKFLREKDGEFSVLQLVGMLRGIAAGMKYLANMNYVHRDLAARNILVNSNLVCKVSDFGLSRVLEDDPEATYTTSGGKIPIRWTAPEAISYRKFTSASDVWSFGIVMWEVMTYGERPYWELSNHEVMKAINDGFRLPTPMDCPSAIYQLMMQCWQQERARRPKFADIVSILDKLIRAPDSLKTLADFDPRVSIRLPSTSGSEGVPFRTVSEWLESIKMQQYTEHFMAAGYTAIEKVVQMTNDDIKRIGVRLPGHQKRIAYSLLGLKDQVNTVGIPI

[3] = biological target: Tyrosine-protein kinase Fyn (Homo sapiens) (UniProt P06241); test: Inhibition of FYN (unknown origin) transfected in mouse Ba/F3 cells at 5 uM after 24 hrs; in short: as §1
Sequence of Tyrosine-protein kinase Fyn (Homo sapiens) (P06241 2-537 limits assumed): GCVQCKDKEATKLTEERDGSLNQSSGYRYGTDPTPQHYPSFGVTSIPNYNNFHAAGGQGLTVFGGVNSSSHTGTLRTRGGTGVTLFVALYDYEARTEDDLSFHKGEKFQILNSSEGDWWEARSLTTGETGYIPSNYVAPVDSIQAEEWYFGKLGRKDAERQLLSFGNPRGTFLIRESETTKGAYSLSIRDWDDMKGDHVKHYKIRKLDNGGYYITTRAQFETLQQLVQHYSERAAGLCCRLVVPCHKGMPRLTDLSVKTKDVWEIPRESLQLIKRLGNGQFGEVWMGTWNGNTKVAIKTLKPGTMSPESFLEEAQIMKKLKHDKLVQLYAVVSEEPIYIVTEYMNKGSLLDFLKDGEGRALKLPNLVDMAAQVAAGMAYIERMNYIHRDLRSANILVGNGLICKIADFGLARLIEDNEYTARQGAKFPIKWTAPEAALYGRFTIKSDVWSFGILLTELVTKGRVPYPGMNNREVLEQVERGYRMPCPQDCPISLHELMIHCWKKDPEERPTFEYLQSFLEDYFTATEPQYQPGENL

[4] = biological target: T1, Ephrin type-A receptor 8 (Homo sapiens) (UniProt P29322); test: Inhibition of EPHA8 (unknown origin) transfected in mouse Ba/F3 cells at 5 uM after 24 hrs; in short: as §1
T1 sequence (whole entry): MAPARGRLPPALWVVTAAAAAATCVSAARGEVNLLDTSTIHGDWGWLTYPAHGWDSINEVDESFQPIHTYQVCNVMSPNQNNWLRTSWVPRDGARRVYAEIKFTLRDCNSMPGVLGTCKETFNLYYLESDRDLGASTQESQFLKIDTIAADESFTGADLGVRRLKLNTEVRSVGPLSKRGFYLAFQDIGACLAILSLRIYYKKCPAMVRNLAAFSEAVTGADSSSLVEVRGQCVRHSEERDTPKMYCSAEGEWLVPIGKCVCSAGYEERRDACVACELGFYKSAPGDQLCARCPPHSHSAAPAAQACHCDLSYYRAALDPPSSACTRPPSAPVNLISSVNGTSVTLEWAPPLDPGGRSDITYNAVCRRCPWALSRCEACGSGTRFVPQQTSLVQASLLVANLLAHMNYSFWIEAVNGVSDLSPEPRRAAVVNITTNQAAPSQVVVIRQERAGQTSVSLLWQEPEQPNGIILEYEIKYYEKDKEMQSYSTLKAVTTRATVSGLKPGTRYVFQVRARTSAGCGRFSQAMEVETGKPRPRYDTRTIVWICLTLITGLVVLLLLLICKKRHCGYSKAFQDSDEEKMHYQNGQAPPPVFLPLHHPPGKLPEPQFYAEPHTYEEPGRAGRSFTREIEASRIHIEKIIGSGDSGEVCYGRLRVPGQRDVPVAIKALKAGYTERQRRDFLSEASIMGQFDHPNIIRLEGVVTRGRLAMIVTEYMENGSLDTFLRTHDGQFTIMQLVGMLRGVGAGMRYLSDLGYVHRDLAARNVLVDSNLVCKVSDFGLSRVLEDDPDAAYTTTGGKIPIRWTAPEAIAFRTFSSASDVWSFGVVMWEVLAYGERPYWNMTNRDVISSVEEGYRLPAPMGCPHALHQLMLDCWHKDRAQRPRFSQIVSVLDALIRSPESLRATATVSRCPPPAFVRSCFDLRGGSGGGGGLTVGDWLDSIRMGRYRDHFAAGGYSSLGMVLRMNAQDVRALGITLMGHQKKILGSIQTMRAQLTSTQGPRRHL

[5] = biological target: T2, Receptor-type tyrosine-protein kinase FLT3 (Mus musculus) (UniProt Q00342); test: Inhibition of FLT3 phosphorylation in mouse Ba/F3 cells transfected with FLT3-ITD cells at 500 nM after 90 mins by Western blot analysis
T2 sequence (whole entry): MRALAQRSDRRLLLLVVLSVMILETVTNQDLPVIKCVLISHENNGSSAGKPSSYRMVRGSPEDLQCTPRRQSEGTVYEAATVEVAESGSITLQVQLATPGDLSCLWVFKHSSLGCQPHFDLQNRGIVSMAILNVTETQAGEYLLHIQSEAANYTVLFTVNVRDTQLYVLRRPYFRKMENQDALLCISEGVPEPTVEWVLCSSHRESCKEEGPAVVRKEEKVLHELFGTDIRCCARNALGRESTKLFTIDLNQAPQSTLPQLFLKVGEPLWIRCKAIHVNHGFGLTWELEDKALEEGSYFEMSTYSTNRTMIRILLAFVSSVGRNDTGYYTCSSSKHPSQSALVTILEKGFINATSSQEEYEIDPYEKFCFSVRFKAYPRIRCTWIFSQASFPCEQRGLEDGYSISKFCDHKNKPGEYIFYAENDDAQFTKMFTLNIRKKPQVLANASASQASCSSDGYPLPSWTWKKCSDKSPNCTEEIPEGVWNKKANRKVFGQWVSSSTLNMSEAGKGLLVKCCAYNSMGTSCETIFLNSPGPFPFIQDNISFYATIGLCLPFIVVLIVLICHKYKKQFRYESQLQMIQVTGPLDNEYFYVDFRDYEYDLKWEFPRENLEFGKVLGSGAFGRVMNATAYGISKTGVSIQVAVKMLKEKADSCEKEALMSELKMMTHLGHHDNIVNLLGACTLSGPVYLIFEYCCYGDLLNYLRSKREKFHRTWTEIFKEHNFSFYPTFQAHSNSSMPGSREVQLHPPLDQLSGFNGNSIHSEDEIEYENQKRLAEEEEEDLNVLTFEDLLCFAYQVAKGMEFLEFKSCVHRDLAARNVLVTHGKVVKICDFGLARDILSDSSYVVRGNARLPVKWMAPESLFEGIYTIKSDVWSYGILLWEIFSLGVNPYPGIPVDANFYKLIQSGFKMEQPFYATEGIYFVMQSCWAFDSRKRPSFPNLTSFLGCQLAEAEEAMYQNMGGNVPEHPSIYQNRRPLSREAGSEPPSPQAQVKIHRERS
In short: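 Ba/F3-FLT3-ITD cells were treated for 90 min with increasing doses. They were lysed in buffer with 1 mM NaVO4 and protease inhibitors, then reduced and run on Bis-Tris 4–12% gels for Western blot. Phospho-FLT3 and phospho-STAT5 were detected, with total FLT3 and STAT5 as loading controls.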

[6] = biological target: Ephrin type-A receptor 2 (Homo sapiens) (UniProt P29317); test: Inhibition of EPHA2 (unknown origin) transfected in mouse Ba/F3 cells at 5 uM after 24 hrs; in short: as §1
[7] = biological target: Tyrosine-protein kinase ABL2 (Homo sapiens) (UniProt P42684); test: Inhibition of ABL2 (unknown origin) transfected in mouse Ba/F3 cells at 5 uM after 24 hrs; in short: as §1
Sequence of Tyrosine-protein kinase ABL2 (Homo sapiens) (P42684 whole entry): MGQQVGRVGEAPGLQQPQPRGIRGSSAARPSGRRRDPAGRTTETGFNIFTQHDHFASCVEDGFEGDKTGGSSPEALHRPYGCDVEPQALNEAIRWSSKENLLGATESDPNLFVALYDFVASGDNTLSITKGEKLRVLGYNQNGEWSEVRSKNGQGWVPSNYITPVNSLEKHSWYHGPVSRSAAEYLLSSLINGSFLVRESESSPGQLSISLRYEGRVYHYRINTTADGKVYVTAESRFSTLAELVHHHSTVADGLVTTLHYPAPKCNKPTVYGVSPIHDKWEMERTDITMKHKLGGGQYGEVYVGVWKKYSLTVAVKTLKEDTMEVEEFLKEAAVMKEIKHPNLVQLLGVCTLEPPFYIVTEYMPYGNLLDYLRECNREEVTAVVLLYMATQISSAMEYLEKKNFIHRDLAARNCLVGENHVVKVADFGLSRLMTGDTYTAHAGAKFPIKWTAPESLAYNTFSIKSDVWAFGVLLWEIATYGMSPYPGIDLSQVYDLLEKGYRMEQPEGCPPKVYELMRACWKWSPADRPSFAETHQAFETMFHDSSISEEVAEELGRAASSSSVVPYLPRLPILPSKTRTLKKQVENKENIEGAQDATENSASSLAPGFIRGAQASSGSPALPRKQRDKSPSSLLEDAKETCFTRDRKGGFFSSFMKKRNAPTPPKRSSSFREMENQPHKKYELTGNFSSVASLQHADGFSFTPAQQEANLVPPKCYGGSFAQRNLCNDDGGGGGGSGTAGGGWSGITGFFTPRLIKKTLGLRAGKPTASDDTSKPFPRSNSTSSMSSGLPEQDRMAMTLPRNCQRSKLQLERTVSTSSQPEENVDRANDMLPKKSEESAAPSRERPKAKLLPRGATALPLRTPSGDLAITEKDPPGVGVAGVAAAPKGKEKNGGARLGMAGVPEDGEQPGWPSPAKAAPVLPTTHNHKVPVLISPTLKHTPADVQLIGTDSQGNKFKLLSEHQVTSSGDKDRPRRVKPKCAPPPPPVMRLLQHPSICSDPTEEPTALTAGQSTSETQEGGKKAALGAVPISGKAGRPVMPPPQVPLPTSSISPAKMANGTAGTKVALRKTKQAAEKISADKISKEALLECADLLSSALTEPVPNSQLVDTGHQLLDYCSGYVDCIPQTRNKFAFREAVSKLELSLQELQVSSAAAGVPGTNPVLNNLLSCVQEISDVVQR

COc1ccc(C(=O)Nc2cc(-c3ccccc3)[nH]n2)cc1
inhibition [1]: inactive | inhibition [2]: inactive

Fc1ccc(-c2n[nH]cc2-c2ccncc2)cc1Cl
inhibition [3]: inactive | inhibition [4]: Active | inhibition [5]: Active | inhibition [6]: inactive | inhibition [7]: Active

Cc1ccc(-c2cc(NC(=O)c3ccc(F)cc3)[nH]n2)cc1
inhibition [1]: inactive | inhibition [2]: inactive | inhibition [5]: Active

Cc1cccc(C(=O)Nc2cc(-c3ccc(F)cc3)n[nH]2)c1
inhibition [1]: inactive | inhibition [2]: inactive | inhibition [5]: Active

Cc1ccc(-n2cnc3cc(Nc4nnc(C)c5ccccc45)ccc32)cc1
inhibition [3]: inactive | inhibition [4]: inactive | inhibition [5]: Active | inhibition [6]: inactive | inhibition [7]: inactive
